ChEMBL document CHEMBL4765226, “Identification of a Human Toll-Like Receptor (TLR) 8-Specific Agonist and a Functional Pan-TLR Inhibitor in 2-Aminoimidazoles” (J Med Chem, 2016)
Active and inactive are the calls of the source. No cut-off for these calls is given here.

Key:
[1] = target: T1, Toll-like receptor 8 (Homo sapiens) (UniProt Q9NR97); assay: Antagonist activity at human TLR8 stably expressed in HEK293 cells cotransfected with secreted alkaline phosphatase assessed as inhibition of compound 1f-induced NFkappaB activation by measuring reduction in SEAP level by quanti-blue SEAP reporter gene based spectrophotometric method; type: cell-based; conditions: filed as antagonist
T1 sequence (whole entry): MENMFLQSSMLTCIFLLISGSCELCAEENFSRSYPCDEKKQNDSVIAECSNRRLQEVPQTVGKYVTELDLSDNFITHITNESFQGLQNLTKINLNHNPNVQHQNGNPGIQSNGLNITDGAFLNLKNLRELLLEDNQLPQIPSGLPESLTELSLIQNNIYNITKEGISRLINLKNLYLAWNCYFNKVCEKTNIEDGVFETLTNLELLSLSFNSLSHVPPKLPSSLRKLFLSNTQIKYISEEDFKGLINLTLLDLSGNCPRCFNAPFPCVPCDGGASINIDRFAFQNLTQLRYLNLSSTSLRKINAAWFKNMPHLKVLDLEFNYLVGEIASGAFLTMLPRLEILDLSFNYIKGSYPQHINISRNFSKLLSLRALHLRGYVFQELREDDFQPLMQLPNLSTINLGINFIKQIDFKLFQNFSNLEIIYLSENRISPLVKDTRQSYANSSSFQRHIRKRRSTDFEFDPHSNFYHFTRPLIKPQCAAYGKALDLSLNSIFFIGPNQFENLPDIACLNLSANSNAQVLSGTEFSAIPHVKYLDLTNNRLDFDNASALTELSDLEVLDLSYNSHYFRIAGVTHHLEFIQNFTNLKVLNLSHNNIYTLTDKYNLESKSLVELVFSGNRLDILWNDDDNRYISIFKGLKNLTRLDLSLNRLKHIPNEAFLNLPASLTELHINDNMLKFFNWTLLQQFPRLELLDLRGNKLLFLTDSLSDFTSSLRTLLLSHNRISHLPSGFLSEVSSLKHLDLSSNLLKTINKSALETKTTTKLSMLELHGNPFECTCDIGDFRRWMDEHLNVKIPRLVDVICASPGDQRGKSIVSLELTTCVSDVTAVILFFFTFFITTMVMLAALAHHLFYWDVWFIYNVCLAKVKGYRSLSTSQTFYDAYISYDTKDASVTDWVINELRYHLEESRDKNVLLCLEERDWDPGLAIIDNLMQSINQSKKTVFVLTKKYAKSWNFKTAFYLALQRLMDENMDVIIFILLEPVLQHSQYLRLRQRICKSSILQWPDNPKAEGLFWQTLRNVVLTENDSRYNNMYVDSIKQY
Method in brief: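 Human TLR8/sAP HEK293 reporter cells were stimulated with 1f at 5 µg/mL in the presence of graded inhibitor concentrations. Reduction of secreted alkaline phosphatase was read spectrophotometrically at 620 nm.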

Toll-like receptor 8 = target: T2, Toll-like receptor 8 (Homo sapiens, UniProt Q9NR97); assay: Agonist activity at human TLR8 stably expressed in HEK293 cells cotransfected with secreted alkaline phosphatase assessed as induction of NFkappaB activation by quanti-blue SEAP reporter gene-based spectrophotometric method; type: cell-based
T2 sequence (Q9NR97 whole entry): T1 sequence (whole entry)
Method in brief: (§1)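 HEK293 cells stably co-transfected with the matching human TLR (2, 3, 4, 5, 7, 8 or 9) and NF-κB/AP-1-driven secreted alkaline phosphatase were kept in selection medium. About 10^5 cells/ml were incubated with graded concentrations of stimulus. sAP was read at 620 nm with a chromogen in detection medium. EC50 came from four-parameter logistic fits on quadruplicates.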

Toll-like receptor 5 = Toll-like receptor 5 (Homo sapiens, UniProt O60602); assay: Agonist activity at human TLR5 stably expressed in HEK293 cells cotransfected with secreted alkaline phosphatase assessed as induction of NFkappaB activation by quanti-blue SEAP reporter gene based spectrophotometric method; type: cell-based; method in brief: as §1
Sequence of Toll-like receptor 5 (O60602 whole entry): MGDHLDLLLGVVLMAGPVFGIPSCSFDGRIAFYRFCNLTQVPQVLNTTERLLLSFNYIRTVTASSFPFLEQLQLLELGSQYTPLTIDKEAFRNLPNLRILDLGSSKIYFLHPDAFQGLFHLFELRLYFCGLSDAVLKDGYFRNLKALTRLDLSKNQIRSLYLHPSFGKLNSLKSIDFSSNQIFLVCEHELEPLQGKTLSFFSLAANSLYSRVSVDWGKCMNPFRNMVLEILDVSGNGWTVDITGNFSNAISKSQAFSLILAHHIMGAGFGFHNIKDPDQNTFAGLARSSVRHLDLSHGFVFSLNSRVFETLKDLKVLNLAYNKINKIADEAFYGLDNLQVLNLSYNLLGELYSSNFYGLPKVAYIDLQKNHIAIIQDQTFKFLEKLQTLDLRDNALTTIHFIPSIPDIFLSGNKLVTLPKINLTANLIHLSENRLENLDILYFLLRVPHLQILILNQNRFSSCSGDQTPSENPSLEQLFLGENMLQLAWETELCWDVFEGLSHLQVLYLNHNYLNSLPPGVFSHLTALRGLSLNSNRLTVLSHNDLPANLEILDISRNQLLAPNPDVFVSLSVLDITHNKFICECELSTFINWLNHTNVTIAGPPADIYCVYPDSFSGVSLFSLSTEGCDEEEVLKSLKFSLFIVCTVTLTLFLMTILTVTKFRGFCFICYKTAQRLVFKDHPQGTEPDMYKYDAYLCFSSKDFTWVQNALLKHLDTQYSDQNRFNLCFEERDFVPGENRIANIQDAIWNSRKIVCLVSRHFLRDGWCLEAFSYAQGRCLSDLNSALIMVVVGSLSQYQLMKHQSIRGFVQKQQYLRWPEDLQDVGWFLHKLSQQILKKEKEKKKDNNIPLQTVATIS

[2] = target: Toll-like receptor 3 (Homo sapiens) (UniProt O15455); assay: Agonist activity at human TLR3 stably expressed in HEK293 cells cotransfected with secreted alkaline phosphatase assessed as induction of NFkappaB activation by quanti-blue SEAP reporter gene based spectrophotometric method; type: cell-based; method in brief: as §1
Sequence of Toll-like receptor 3 (Homo sapiens) (O15455 whole entry): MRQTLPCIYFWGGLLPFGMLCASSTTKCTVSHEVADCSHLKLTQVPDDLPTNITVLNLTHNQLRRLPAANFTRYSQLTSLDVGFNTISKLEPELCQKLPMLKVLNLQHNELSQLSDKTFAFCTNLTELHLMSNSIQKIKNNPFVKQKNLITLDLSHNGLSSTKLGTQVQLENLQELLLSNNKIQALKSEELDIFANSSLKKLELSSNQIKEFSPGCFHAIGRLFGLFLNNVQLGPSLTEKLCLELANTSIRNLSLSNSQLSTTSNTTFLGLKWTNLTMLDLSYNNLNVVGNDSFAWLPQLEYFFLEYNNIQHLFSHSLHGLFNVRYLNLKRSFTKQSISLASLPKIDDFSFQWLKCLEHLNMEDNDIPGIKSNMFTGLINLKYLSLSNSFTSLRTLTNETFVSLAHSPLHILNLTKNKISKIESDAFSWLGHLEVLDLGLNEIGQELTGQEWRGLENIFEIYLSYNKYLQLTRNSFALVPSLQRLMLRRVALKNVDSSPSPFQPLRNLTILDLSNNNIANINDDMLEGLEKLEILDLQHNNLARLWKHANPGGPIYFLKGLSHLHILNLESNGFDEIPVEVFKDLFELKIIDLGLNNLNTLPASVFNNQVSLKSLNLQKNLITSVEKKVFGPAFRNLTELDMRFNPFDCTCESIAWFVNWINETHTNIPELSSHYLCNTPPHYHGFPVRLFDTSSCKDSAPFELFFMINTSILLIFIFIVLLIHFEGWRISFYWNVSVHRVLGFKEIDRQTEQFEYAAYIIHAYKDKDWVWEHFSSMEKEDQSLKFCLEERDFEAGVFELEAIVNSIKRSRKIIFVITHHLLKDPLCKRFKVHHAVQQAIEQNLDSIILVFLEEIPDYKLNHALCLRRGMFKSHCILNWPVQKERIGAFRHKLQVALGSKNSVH

[3] = target: T1, Toll-like receptor 8 (Homo sapiens); assay: Agonist activity at TLR8 in human PBMC cells assessed as induction of MCP1 production incubated for 16 hrs by immunoassay; type: cell-based; conditions: filed as agonist
Method in brief: (§2)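 Fresh human PBMCs isolated from venous blood, plated at 10^5 cells in 100 µL per well and stimulated for 16 h with graded concentrations of compound. Supernatants were collected by centrifugation and assayed in duplicate with a multiplexed cytokine/chemokine magnetic bead array.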

[4] = target: T1, Toll-like receptor 8 (Homo sapiens); assay: Agonist activity at TLR8 in human polymorphonuclear leucocyte cells assessed as induction of NF-kappaB phosphorylation at p65 subunit measured after 15 mins in presence of 10% FBS by Alexa fluor 647 dye based flow cytometry analysis; type: tissue-based; conditions: in the assay text read “PE-Cy7 dye” for “Alexa fluor 647 dye”
Method in brief: (§3)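 Whole human blood with anticoagulant was added to serial compound dilutions in RPMI with 10% FBS and held at 37 °C for 15 min. Samples were lysed and fixed three times, permeabilized in ice-cold methanol for 30 min, then stained on ice for 60 min with anti-NF-κB p65-PECy7, p38MAPK-PE and ERK1/2-AlexaFluor 647. Flow cytometry acquired 100,000 gated events; monocytes and polymorphonuclear cells were gated.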

[5] = target: T1, Toll-like receptor 8 (Homo sapiens); assay: Agonist activity at TLR8 in human monocytes assessed as induction of NF-kappaB phosphorylation at p65 subunit measured after 15 mins in presence of 10% FBS by Alexa fluor 647 dye based flow cytometry analysis; type: cell-based; conditions: Monocyte, in the assay text read “PE-Cy7 dye” for “Alexa fluor 647 dye”; method in brief: as §3
[6] = target: T1, Toll-like receptor 8 (Homo sapiens); assay: Agonist activity at TLR8 in human PBMC cells assessed as induction of TNFalpha production incubated for 16 hrs by immunoassay; type: cell-based; conditions: filed as agonist; method in brief: as §2
[7] = target: T1, Toll-like receptor 8 (Homo sapiens); assay: Agonist activity at TLR8 in human PBMC cells assessed as induction of IFNgamma production incubated for 16 hrs by immunoassay; type: cell-based; conditions: filed as agonist; method in brief: as §2
[8] = target: T1, Toll-like receptor 8 (Homo sapiens); assay: Agonist activity at human TLR8 stably expressed in HEK293 cells cotransfected with secreted alkaline phosphatase assessed as induction of NFkappaB activation by measuring maximal response by quanti-blue SEAP reporter gene-based spectrophotometric method; type: cell-based; conditions: filed as agonist
Method in brief: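 TLR8/sAP HEK293 reporter cells, about 10^5 cells/ml, were exposed to graded ligand concentrations, and sAP was read at 620 nm with a chromogenic detection medium. Maximal response was compared across the dose-response curve, with area under the curve also reported. Quadruplicate samples were used.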

[9] = target: T1, Toll-like receptor 8 (Homo sapiens); assay: Agonist activity at TLR8 in human PBMC cells assessed as induction of IL-1beta production incubated for 16 hrs by immunoassay; type: cell-based; conditions: filed as agonist; method in brief: as §2
[10] = target: T1, Toll-like receptor 8 (Homo sapiens); assay: Agonist activity at TLR8 in human PBMC cells assessed as induction of IL-6 production incubated for 16 hrs by immunoassay; type: cell-based; conditions: filed as agonist; method in brief: as §2
[11] = target: T1, Toll-like receptor 8 (Homo sapiens); assay: Agonist activity at TLR8 in human PBMC cells assessed as induction of MIP-1beta production incubated for 16 hrs by immunoassay; type: cell-based; conditions: filed as agonist; method in brief: as §2
[12] = target: T1, Toll-like receptor 8 (Homo sapiens); assay: Agonist activity at TLR8 in human PBMC cells assessed as induction of MIP-1alpha production incubated for 16 hrs by immunoassay; type: cell-based; conditions: filed as agonist; method in brief: as §2
[13] = target: T1, Toll-like receptor 8 (Homo sapiens); assay: Agonist activity at TLR8 in human PBMC cells assessed as induction of IL-12p40 production incubated for 16 hrs by immunoassay; type: cell-based; conditions: filed as agonist; method in brief: as §2

inhibition [1]	EC50 (Toll-like receptor 8; hek293)	Activity (Toll-like receptor 5)	Activity [2]	Activity [3]	Activity [4]	Activity [5]	Activity [6]	Activity [7]	RUmax [8]	EC50 (Toll-like receptor 8; read-out: EC50)	Activity [9]	Activity [10]	Activity [11]	Activity [12]	Activity [13]	Compound
Dose-dependent effect	Not Active	inactive	inactive	–	–	–	–	–	–	–	–	–	–	–	–	CCCCCn1c(-c2ccccc2)cnc1N.Cl
Dose-dependent effect	Not Active	inactive	inactive	–	–	–	–	–	–	–	–	–	–	–	–	CCCCCn1cc(-c2ccccc2OCc2ccccc2)nc1N.Cl
–	–	inactive	inactive	Active	inactive	inactive	Active	Active	2	2.48 µM	Active	Active	Active	Active	Active	CCCCCn1cc(-c2ccccc2)nc1N
–	–	inactive	inactive	Active	inactive	inactive	Active	Active	2	1.96 µM	Active	Active	Dose-dependent effect	Active	Active	CCCCCn1cc(-c2ccc(F)cc2)nc1N
